According to ChEMBL document CHEMBL4602707, “Synthesis and Structure-Activity Relationship of Pyxinol Derivatives as Novel Anti-Inflammatory Agents” (ACS Med Chem Lett, 2020):
Calls of active or inactive are those of the source. The calls are words filed in the database; no cut-off is given here.

Assays:
RAW264.7 [1] = test: Cytotoxicity against LPS-stimulated mouse RAW264.7 cells at 20 uM after 24 hrs by MTT assay; type: cell-based; settings: raw264.7, 24 h
Outline: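 RAW264.7 cells co-treated with test agent (20 μM) and LPS (1 μg/mL) for 24 h; survival read by MTT. Mean ± SD, n = 3; significance versus control group.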

RAW264.7 [2] = test: Antiinflammatory activity in mouse RAW264.7 cells assessed as inhibition of LPS-induced NO production at 20 uM after 24 hrs by Griess method; type: functional, cell-based
Outline: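 RAW264.7 cells co-treated with test agent (20 μM) and LPS (1 μg/mL) for 24 h. NO released to medium measured by Griess assay. Hydrocortisone sodium succinate (20 μM) positive control. Mean ± SD, n = 3; significance versus control.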

RAW264.7 [3] = test: Antiinflammatory activity in mouse RAW264.7 cells assessed as reduction in LPS-induced iNOS expression at 20 uM after 24 hrs by Western blot analysis; type: functional, cell-based
Outline: (§1)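 RAW264.7 cells co-treated 24 h with LPS (1 μg/mL) plus test agent (10, 20, 30 μM) or hydrocortisone sodium succinate (20 μM). COX-2 and iNOS protein levels determined. Mean ± SD of three independent experiments; significance versus LPS-stimulated group.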

RAW264.7 [4] = test: Antiinflammatory activity in mouse RAW264.7 cells assessed as reduction in LPS-induced COX2 protein expression at 20 uM after 24 hrs by Western blot analysis; type: functional, cell-based; outline: as §1
RAW264.7 [5] = test: Inhibition of LPS-stimulated NFkappaB activation in mouse RAW264.7 cells assessed as reduction in LPS-induced IkappaB degradation at 20 uM after 2 hrs by Western blot analysis; type: cell-based
Outline: (§2)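 RAW264.7 cells co-treated 2 h with LPS (1 μg/mL) plus test agent (10, 20, 30 μM) or hydrocortisone sodium succinate (20 μM). IκB phosphorylation and degradation assessed as NF-κB pathway read-out. Mean ± SD, n = 3; significance versus LPS-stimulated group.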

RAW264.7 [6] = test: Inhibition of LPS-stimulated NFkappaB activation in mouse RAW264.7 cells assessed as reduction in LPS-induced IkappaB phosphorylation at 20 uM after 2 hrs by Western blot analysis; type: cell-based; outline: as §2
RAW264.7 [7] = test: Antiinflammatory activity in LPS-induced mouse RAW264.7 cells in presence of glucocorticoid receptor antagonist RU-486; type: functional, cell-based
RAW264.7 [8] = test: Antiinflammatory activity in mouse RAW264.7 cells assessed as reduction in LPS-induced iNOS expression after 24 hrs by Western blot analysis; type: functional, cell-based; outline: as §1
RAW264.7 [9] = test: Inhibition of LPS-stimulated NFkappaB activation in mouse RAW264.7 cells assessed as reduction in LPS-induced IkappaB degradation at 10 to 30 uM after 2 hrs by Western blot analysis; type: cell-based; outline: as §2
RAW264.7 [10] = test: Antiinflammatory activity in mouse RAW264.7 cells assessed as reduction in LPS-induced COX2 protein expression after 24 hrs by Western blot analysis; type: functional, cell-based; outline: as §1
RAW264.7 [11] = test: Antiinflammatory activity in mouse RAW264.7 cells assessed as reduction in LPS-stimulated TNF alpha secretion preincubated for 2 hrs followed by LPS addition and measured after 4 hrs by ELISA; type: functional, cell-based
Outline: (§3)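 RAW264.7 cells pretreated 2 h with test agent (10, 20, 30 μM) or hydrocortisone sodium succinate (20 μM), then LPS (1 μg/mL) for 4 h. TNF-α and IL-6 production measured. Mean ± SD, n = 3; significance versus control group.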

RAW264.7 [12] = test: Antiinflammatory activity in mouse RAW264.7 cells assessed as reduction in LPS-induced IL-6 secretion preincubated for 2 hrs followed by LPS addition and measured after 4 hrs by ELISA; type: functional, cell-based; outline: as §3
RAW264.7 [13] = test: Inhibition of LPS-stimulated NFkappaB activation in mouse RAW264.7 cells assessed as reduction in LPS-induced IkappaB phosphorylation at 10 to 30 uM after 2 hrs by Western blot analysis; type: cell-based; outline: as §2

SMILES	Activity (RAW264.7 [1])	inhibition (RAW264.7 [2])	other results
CC(C)(O)[C@H]1CC[C@@](C)([C@H]2CC[C@]3(C)[C@@H]2[C@@H](N)C[C@@H]2[C@@]4(C)CC[C@H](O)C(C)(C)[C@@H]4CC[C@]23C)O1	Toxic		
CC(C)(O)[C@H]1CC[C@@](C)([C@H]2CC[C@]3(C)[C@@H]2C(=O)C[C@@H]2[C@@]4(C)CCC(=O)C(C)(C)[C@@H]4CC[C@]23C)O1	Non-Toxic		
CC(C)(O)[C@H]1CC[C@@](C)([C@H]2CC[C@]3(C)[C@@H]2/C(=N/O)C[C@@H]2[C@@]4(C)CC[C@H](O)C(C)(C)[C@@H]4CC[C@]23C)O1	Non-Toxic	inactive	
CCCCCC(=O)O[C@H]1CC[C@]2(C)[C@H]3C[C@@H](O)[C@@H]4[C@@H]([C@]5(C)CC[C@H](C(C)(C)O)O5)CC[C@@]4(C)[C@]3(C)CC[C@H]2C1(C)C	Non-Toxic	Active	
CC(C)(O)[C@@H]1CC[C@@](C)([C@H]2CC[C@]3(C)[C@@H]2[C@H](O)C[C@@H]2[C@@]4(C)CCC(=O)C(C)(C)[C@@H]4CC[C@]23C)O1	Non-Toxic	Active	
CC(C)(O)[C@H]1CC[C@@](C)([C@H]2CC[C@]3(C)[C@@H]2C(=O)C[C@@H]2[C@@]4(C)CC[C@H](O)C(C)(C)[C@@H]4CC[C@]23C)O1	Non-Toxic	Active	
CC(C)(O)[C@@H]1CC[C@@](C)([C@H]2CC[C@]3(C)[C@@H]2[C@H](O)C[C@@H]2[C@@]4(C)CC[C@H](N)C(C)(C)[C@@H]4CC[C@]23C)O1	Non-Toxic	Active	
CC(C)(O)[C@H]1CC[C@@](C)([C@H]2CC[C@]3(C)[C@@H]2[C@H](O)C[C@@H]2[C@@]4(C)CC[C@H](O)C(C)(C)[C@@H]4CC[C@]23C)O1	Non-Toxic	Active	
CC(C)(O)[C@H]1CC[C@@](C)([C@H]2CC[C@]3(C)[C@@H]2[C@H](O)C[C@@H]2[C@@]4(C)CCC(=O)C(C)(C)[C@@H]4CC[C@]23C)O1	Non-Toxic	Active	
CC(C)(O)[C@H]1CC[C@@](C)([C@H]2CC[C@]3(C)[C@@H]2[C@@H](O)C[C@@H]2[C@@]4(C)CC[C@H](O)C(C)(C)[C@@H]4CC[C@]23C)O1		inactive	
CC(C)(O)[C@@H]1CC[C@@](C)([C@H]2CC[C@]3(C)[C@@H]2[C@H](O)C[C@@H]2[C@@]4(C)CC[C@H](O)C(C)(C)[C@@H]4CC[C@]23C)O1	Non-Toxic	inactive	
C[C@]12CCC(=O)C=C1CC[C@@H]1[C@@H]2[C@@H](O)C[C@@]2(C)[C@H]1CC[C@]2(O)C(=O)COC(=O)CCC(=O)O			Activity (RAW264.7 [3]): Active; Activity (RAW264.7 [4]): Active; inhibition (RAW264.7 [5]): Active; inhibition (RAW264.7 [6]): Active
CC(C)(O[Si](C)(C)C(C)(C)C)[C@H]1CC[C@@](C)([C@H]2CC[C@]3(C)[C@@H]2[C@H](O)C[C@@H]2[C@@]4(C)CC[C@H](O)C(C)(C)[C@@H]4CC[C@]23C)O1	Non-Toxic	inactive	
CC(C)(O)[C@@H]1CC[C@@](C)([C@H]2CC[C@]3(C)[C@@H]2[C@H](O)C[C@@H]2[C@@]4(C)CC/C(=N\O)C(C)(C)[C@@H]4CC[C@]23C)O1	Non-Toxic	Active	
CCCCCC(=O)O[C@H]1CC[C@]2(C)[C@H]3C[C@@H](O)[C@@H]4[C@@H]([C@]5(C)CC[C@@H](C(C)(C)O)O5)CC[C@@]4(C)[C@]3(C)CC[C@H]2C1(C)C	Non-Toxic	Active	
CC(C)(O)[C@H]1CC[C@@](C)([C@H]2CC[C@]3(C)[C@@H]2[C@H](O)C[C@@H]2[C@@]4(C)CC[C@@H](N)C(C)(C)[C@@H]4CC[C@]23C)O1	Non-Toxic	Active	
CC(C)(O)[C@H]1CC[C@@](C)([C@H]2CC[C@]3(C)[C@@H]2C(=N)C[C@@H]2[C@@]4(C)CC[C@H](O)C(C)(C)[C@@H]4CC[C@]23C)O1	Non-Toxic	inactive	
CC(C)(O)[C@H]1CC[C@@](C)([C@H]2CC[C@]3(C)[C@@H]2[C@H](O)C[C@@H]2[C@@]4(C)CC/C(=N\O)C(C)(C)[C@@H]4CC[C@]23C)O1	Non-Toxic	Active	Activity (RAW264.7 [7]): Active; Activity (RAW264.7 [8]): Dose-dependent effect; inhibition (RAW264.7 [9]): Active; Activity (RAW264.7 [10]): Dose-dependent effect; Activity (RAW264.7 [11]): Dose-dependent effect; Activity (RAW264.7 [12]): Dose-dependent effect; inhibition (RAW264.7 [13]): Active
CC(C)(O)[C@H]1CC[C@@](C)([C@H]2CC[C@]3(C)[C@@H]2[C@H](O)C[C@@H]2[C@@]4(C)CC[C@H](N)C(C)(C)[C@@H]4CC[C@]23C)O1	Non-Toxic	Active	
